Experimental findings from ChEMBL document CHEMBL1649119, “Daptomycin pharmacokinetics in adult oncology patients with neutropenic fever” (Antimicrob Agents Chemother, 2009) are described below.

For data set [1], the system named is Homo sapiens. As to the kind of experiment: Cmax in healthy human subjects at 6 mg/kg, iv administered as 30 mins infusion every 24 hrs measured on day 4. The format is ADME, organism-based. Set-up: dose 6 mg/kg, route intravenous. Particulars: in vivo.
Data set [2] in a line: AUC ( 0 to infinity) in cancer patient with neutropenic fever at 6 mg/kg, iv administered as 30 mins infusion every 24 hrs. It counts as ADME, organism-based. Set-up: time infinity, dose 6 mg/kg, route intravenous. Particulars: human, plasma. The gist of the method: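 Adult oncology patients with neutropenic fever (n = 29) received 6 mg/kg by total body weight as a 30-min IV infusion. Plasma was sampled predose, at end of infusion, and at 0.5, 1, 2, 4, 8, 12 and 24 h. Total drug was measured by validated HPLC (linear 1–100 μg/ml). Noncompartmental analysis: AUC0-24 by linear trapezoidal rule, plus last concentration/λz. Mean ± SD.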

Data set [3] in a line: Unbound fraction in healthy human plasma at 8 mg/kg, iv administered as 30 mins infusion every 24 hrs measured on day 7. It counts as ADME, organism-based. Set-up: dose 8 mg/kg, route intravenous.
Data set [4] can be described thus: Cmax in healthy human at 8 mg/kg, iv administered as 30 mins infusion every 24 hrs measured on day 1. The arrangement: dose 8 mg/kg, route intravenous. Particulars: in vivo. It counts as ADME, organism-based.
A short description of data set [5]: Half life in morbidly obese adult human at 4 mg/kg, iv administered as single dose 30 mins infusion. It counts as ADME, organism-based. Set-up: dose 4 mg/kg, route intravenous. Particulars: in vivo.
A short description of data set [6]: Cmax in healthy human at 8 mg/kg, iv administered as 30 mins infusion every 24 hrs measured on day 7. Set-up: dose 8 mg/kg, route intravenous. The format is ADME, organism-based. Particulars: in vivo.
Data set [7] deals with Homo sapiens. Kind of data set: Unbound clearance in healthy human at 8 mg/kg, iv administered as 30 mins infusion every 24 hrs measured on day 1. The arrangement: dose 8 mg/kg, route intravenous. It counts as ADME, organism-based. Particulars: in vivo.
The nature of data set [8]: Half life in healthy human at 8 mg/kg, iv administered as 30 mins infusion every 24 hrs measured on day 14. It counts as ADME, organism-based. The arrangement: dose 8 mg/kg, route intravenous. Particulars: in vivo.
Data set [9] in a line: Drug excretion in young healthy human urine assessed as unchanged drug at 4 mg/kg, iv administered as single dose 30 mins infusion. It counts as ADME, organism-based. Set-up: dose 4 mg/kg, route intravenous. Particulars: read-out: Drug uptake.
The nature of data set [10]: AUC (0 to infinity) in healthy human subjects at 8 mg/kg, iv administered as 30 mins infusion every 24 hrs measured on day 1. The format is ADME, organism-based. Set-up: time infinity, dose 8 mg/kg, route intravenous. Particulars: plasma.
Data set [11] can be described thus: Plasma protein binding in human after 2 hrs. It counts as ADME, cell-free. Particulars: read-out: PPB (converted). Put shortly: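 Neutropenic-fever oncology patients received 6 mg/kg IV daptomycin; serum was drawn 0.5, 2 and 8 h after the end of infusion. Free drug was obtained by ultrafiltration (30,000-MW cutoff) and quantified by HPLC against a saline-matrix curve of 0.25–100 μg/ml, with total plasma drug also measured. Percent bound was (total − free)/total × 100; results are given as mean ± SD.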

Data set [12] is described as follows: Plasma concentration in cancer patient with neutropenic fever at 6 mg/kg, iv administered as 30 mins infusion every 24 hrs measured after 24 hrs. Particulars: human. Set-up: dose 6 mg/kg, route intravenous. The format is ADME, organism-based. The gist of the method: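 29 adult oncology patients with neutropenic fever received 6 mg/kg (total body weight) daptomycin as a 30-min IV infusion every 24 h. Plasma was sampled predose, at end of infusion, and 0.5, 1, 2, 4, 8, 12 and 24 h after infusion start. Total drug was measured by validated HPLC (linear 1–100 μg/ml, detection limit 1 μg/ml). Tmax was the observed value, analysed noncompartmentally.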

Data set [13] is described as follows: Half life in healthy human subjects at 12 mg/kg, iv administered as 30 mins infusion every 24 hrs measured on day 14. It counts as ADME, organism-based. The arrangement: dose 12 mg/kg, route intravenous. Particulars: in vivo.
Data set [14] is described as follows: AUC (0 to infinity) in healthy adult human at 6 mg/kg, iv administered as single dose 30 mins infusion. It counts as ADME, organism-based. Set-up: dose 6 mg/kg, route intravenous, time infinity. Particulars: plasma.
Data set [15] can be described thus: Cmax in healthy human subjects at 10 mg/kg, iv administered as 30 mins infusion every 24 hrs measured on day 4. The format is ADME, organism-based. The arrangement: dose 10 mg/kg, route intravenous. Particulars: in vivo.
Data set [16] can be described thus: Cmax in young healthy human at 4 mg/kg, iv administered as single dose 30 mins infusion. It counts as ADME, organism-based. The arrangement: dose 4 mg/kg, route intravenous. Particulars: in vivo.
Data set [17] in a line: Half life in healthy human subjects at 6 mg/kg, iv administered as 30 mins infusion every 24 hrs measured on day 1. The format is ADME, organism-based. Set-up: dose 6 mg/kg, route intravenous. Particulars: in vivo.
The nature of data set [18]: AUC (0 to infinity) in healthy human at 4 mg/kg, iv administered as 30 mins infusion every 24 hrs measured on day 7. The format is ADME, organism-based. Set-up: time infinity, dose 4 mg/kg, route intravenous. Particulars: plasma.
Data set [19] is described as follows: Clearance in adult human subjects at 6 mg/kg, iv administered as single dose 30 mins infusion. The format is ADME, organism-based. The arrangement: dose 6 mg/kg, route intravenous. Particulars: in vivo.
Data set [20] is described as follows: Clearance in healthy human subjects at 8 mg/kg, iv administered as 30 mins infusion every 24 hrs measured on day 1. It counts as ADME, organism-based. The arrangement: dose 8 mg/kg, route intravenous. Particulars: in vivo.
Data set [21] is described as follows: Plasma concentration in morbidly obese adult human at 4 mg/kg, iv administered as single dose 30 mins infusion measured after 24 hrs. The format is ADME, organism-based. Set-up: dose 4 mg/kg, route intravenous.
Data set [22] is described as follows: AUC (0 to infinity) in adult human subjects at 6 mg/kg, iv administered as single dose 30 mins infusion. It counts as ADME, organism-based. The arrangement: time infinity, dose 6 mg/kg, route intravenous. Particulars: plasma.

A word on the Cmax: it is the peak of the concentration-time curve. In general, AUC(0-inf) refers to the area under the concentration-time curve extrapolated to infinity. In general, half-life refers to the time in which the quantity being followed falls by half. Broadly, the clearance is the rate of elimination divided by the concentration. Read a low clearance as inefficient removal. With `CCCCCCCCCC(=O)N[C@@H](Cc1c[nH]c2ccccc12)C(=O)N[C@H](CC(N)=O)C(=O)N[C@@H](CC(=O)O)C(=O)N[C@@H]1C(=O)NCC(=O)N[C@@H](CCCN)C(=O)N[C@@H](CC(=O)O)C(=O)N[C@H](C)C(=O)N[C@@H](CC(=O)O)C(=O)NCC(=O)N[C@H](CO)C(=O)N[C@@H]([C@H](C)CC(=O)O)C(=O)N[C@@H](CC(=O)c2ccccc2N)C(=O)O[C@@H]1C`, the Cmax in [1] stood at 93.9 µg/mL; in data set [4] it was 116 µg/mL; in [6] it was 133 µg/mL; in data set [15], 141 µg/mL; in [16] it was 42.3 µg/mL. In addition, the total exposure AUC(0-inf) in [2] was determined as 427 µg·h/mL; in data set [10], 773 µg·h/mL; in data set [14], 598 µg·h/mL; in [18], 494 µg·h/mL; in [22] it was 928 µg·h/mL. For the same compound, in [3], the fraction unbound at 7 day stood at 0.09. Moreover, the half-life is 8.12 h in [5], 8.9 h in data set [8], 7.9 h in data set [13] and 7.5 h in [17]. The CL in data set [7] was 0.833 mL/min/kg. The dose excreted at 0.5 h in data set [9] was 42.3%. The fraction unbound at 2 h in data set [11] is 0.063. The concentration at 24 h stood at 5.67 µg/mL in [12] and 5.88 µg/mL in [21]. The results for the clearance in [19] and in data set [20] were 0.109 mL/min/kg and 0.168 mL/min/kg, respectively.
